Where “and” joins values, the source holds several entries; their conditions need not be identical. Identical values can stand only once.

In one experiment the test system is Aorta. The experiment in a line: Inhibition of noradrenaline-induced contraction in Wistar rat thoracic aortic ring assessed as vasorelaxant activity at 300 uM treated after noradrenaline challenge. The class given is functional. Further details: scale not given: the % may be the effect or the level left. The procedure, abridged: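 Male Wistar rats, 250–300 g, were decapitated and aortic strips were mounted in 37 °C Krebs solution (pH 7.4) gassed with 95% O2/5% CO2, connected to a tension transducer. Strips were contracted with 59 µM noradrenaline, washed, stabilised 30 min, then re-contracted with 59 µM noradrenaline. At peak contraction, compound in ethanol or ethanol alone was added and relaxation was recorded.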

The nature of experiment [1]: Antiplatelet activity against pig platelet assessed as inhibition of ADP-induced platelet aggregation by spectrophotometry. The format is functional, cell-based. Particulars: Sus scrofa. The method, boiled down:
(§1)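 Pig blood (six pigs) spun 1000 rpm 10 min for PRP, then 1500 rpm 10 min for PPP; PRP adjusted to 2×10^8 platelets/mL with autologous PPP. Compound (final 100 µM to 1 nM, diluted in NS from DMSO/NS stock) or NS added, then inducer at final PAF 0.1 µM, ADP 10 µM, AA 350 µM or thrombin 0.1 U/mL.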

Experiment [2] is described as follows: Antiplatelet activity against pig platelet assessed as inhibition of PAF-induced platelet aggregation by spectrophotometry. The format is functional, cell-based. Particulars: Sus scrofa. The method, boiled down:
as §1

Experiment [3] is described as follows: Antiplatelet activity against pig platelet assessed as inhibition of arachidonic acid-induced platelet aggregation by spectrophotometry. The class given is functional, cell-based. To be noted: Sus scrofa. The method, boiled down: as §1
Experiment [4] can be described thus: Antiplatelet activity against pig platelet assessed as inhibition of thrombin-induced platelet aggregation by spectrophotometry. To be noted: Sus scrofa. The class given is functional, cell-based. The procedure, abridged:
as §1

For experiment [5], the system named is Rattus norvegicus. The experiment in a line: Antithrombotic activity in Wistar rat assessed as thrombus weight at 10 nmol/kg, iv (reference value: 24.09 +/- 2.33 mg). The class given is functional.
In experiment [6] the test system is Rattus norvegicus. Kind of experiment: Antithrombotic activity in Wistar rat assessed as thrombus weight at 15 umol/kg, iv (reference value: 28.54 +/- 2.62 mg). The format is functional.
For experiment [7], the system named is Rattus norvegicus. Kind of experiment: Antithrombotic activity in Wistar rat assessed as thrombus weight at 167 umol/kg, iv (reference value: 25.99 +/- 2.41 mg). The format is functional.
The subject of experiment [8] is Rattus norvegicus. Kind of experiment: Antithrombotic activity in Wistar rat assessed as thrombus weight at 167 umol/kg, iv (reference value: 24.09 +/- 2.33 mg). The class given is functional.
The subject of experiment [9] is Rattus norvegicus. The experiment in a line: Antithrombotic activity in Wistar rat assessed as thrombus weight at 167 umol/kg, iv (reference value: 28.54 +/- 2.62 mg). The format is functional.
A short description of experiment [10]: Antiplatelet activity against pig platelet assessed as inhibition of ADP-induced platelet aggregation at 10 uM by spectrophotometry. The format is functional. To be noted: Sus scrofa. The procedure, abridged:
as §1

Experiment [11] can be described thus: Antiplatelet activity against pig platelet assessed as inhibition of arachidonic acid-induced platelet aggregation at 10 uM by spectrophotometry. The class given is functional. Particulars: Sus scrofa. The method, boiled down: as §1
In experiment [12] the test system is Rattus norvegicus. Kind of experiment: Antithrombotic activity in Wistar rat assessed as thrombus weight at 15 umol/kg, iv (reference value: 24.09 +/- 2.33 mg). The format is functional.
Experiment [13] can be described thus: Antiplatelet activity against pig platelet assessed as inhibition of PAF-induced platelet aggregation at 10 uM by spectrophotometry. The format is functional. Particulars: Sus scrofa. The procedure, abridged: as §1
Experiment [14] has as its system Rattus norvegicus. Kind of experiment: Antithrombotic activity in Wistar rat assessed as thrombus weight at 15 umol/kg, iv (reference value: 25.99 +/- 2.41 mg). The format is functional.
Experiment [15] in a line: Antiplatelet activity against pig platelet assessed as inhibition of thrombin-induced platelet aggregation at 10 uM by spectrophotometry. The class given is functional. To be noted: Sus scrofa. The procedure, abridged:
as §1

In experiment [16] the test system is Rattus norvegicus. Kind of experiment: Antithrombotic activity in Wistar rat assessed as thrombus weight at 100 nmol/kg, iv (reference value: 22.09 +/- 3.33 mg). The class given is functional.
Experiment [17] concerns Rattus norvegicus. The experiment in a line: Antithrombotic activity in Wistar rat assessed as thrombus weight at 1 nmol/kg, iv (reference value: 22.09 +/- 3.33 mg). The class given is functional.
Experiment [18] relates to Rattus norvegicus. Kind of experiment: Antithrombotic activity in iv dosed Wistar rat assessed as decrease in thrombus weight. The class given is functional, organism-based.

By IC50 is commonly meant the concentration at which inhibition is half-maximal. Regarding `CC1(C)N2Cc3ccccc3C[C@H]2C(=O)N1[C@@H](Cc1ccccc1)C(=O)O`, the Activity in the experiment on Aorta was found to be 26.61%; with Rattus norvegicus [5] it was 13.27 mg. In addition, the IC50 in [1] was found to be 163 nM; in experiment [2], 496 nM; in experiment [3], 277 nM; in experiment [4], 578 nM.

As for `CCC(C)[C@@H](C(=O)O)N1C(=O)[C@@H]2Cc3ccccc3CN2C1(C)C` (stereo partly drawn), the Activity in the experiment on Aorta amounted to 34.29%; in the experiment on Rattus norvegicus [5], 12.99 mg. For the same compound, the IC50 in experiment [1] was 158 nM; in experiment [2] it was 486 nM; in experiment [3], 271 nM; in experiment [4], 565 nM.

Turning to `CC1(C)N2Cc3ccccc3C[C@H]2C(=O)N1[C@@H](CCCNC(=N)N)C(=O)O`, the results for the Activity with Aorta and in the experiment on Rattus norvegicus [5] were 32.58% and 13.01 mg, respectively. The IC50 in experiment [1] was found to be 159 nM; in experiment [2] it was 486 nM; in [3], 271 nM; in experiment [4] it was 567 nM.

As for `CC(=O)Oc1ccccc1C(=O)O` [ASPIRIN], the Activity came to 27.6 mg in the experiment on Rattus norvegicus [6], 15.01 mg in the experiment with Rattus norvegicus [7], 13.22 mg with Rattus norvegicus [8] and 13.22 mg in the experiment with Rattus norvegicus [9].

As to `CC1(C)N2Cc3ccccc3C[C@H]2C(=O)N1[C@@H](CS)C(=O)O`, the Activity came out at 16.57% in the experiment on Aorta and 14.36 mg with Rattus norvegicus [5]. The IC50 in experiment [1] came to 180 nM; in experiment [2], 535 nM; in [3], 299 nM; in experiment [4] it was 622 nM.

As to `CC1(C)N2Cc3ccccc3C[C@H]2C(=O)N1[C@@H](CCC(N)=O)C(=O)O`, the Activity in the experiment on Aorta came out at 12.24%; in the experiment with Rattus norvegicus [5], 14.39 mg. In addition, the half-maximal inhibitory concentration (IC50) in experiment [1] turned out to be 182 nM; in experiment [2] it was 541 nM; in experiment [3], 302 nM; in experiment [4], 629 nM.

With `CC1(C)N2Cc3ccccc3C[C@H]2C(=O)N1[C@@H](Cc1ccc(O)cc1)C(=O)O`, the figures for the Activity with Aorta and with Rattus norvegicus [5] were 1.59% and 20.1 mg, respectively. For the same compound, the IC50 came out at 273 nM in [1], 752 nM in experiment [2], 420 nM in [3] and 875 nM in experiment [4].

`CC1(C)N2Cc3ccccc3C[C@H]2C(=O)N1[C@@H](CC(=O)O)C(=O)O`: the Activity in the experiment with Aorta turned out to be 2.89%; with Rattus norvegicus [5] it was 21.41 mg. Moreover, the IC50 in experiment [1] is 294 nM; in experiment [2], 801 nM; in experiment [3], 447 nM; in experiment [4] it was 932 nM.

For the compound `CC1(C)N2Cc3ccccc3C[C@H]2C(=O)N1[C@@H](CC(N)=O)C(=O)O`, the Activity with Aorta was 3.89%; with Rattus norvegicus [5] it was 20.75 mg. Besides, the IC50 in experiment [1] was 283 nM; in experiment [2] it was 777 nM; in experiment [3] it was 433 nM; in experiment [4], 903 nM.

Take `CC(O)[C@@H](C(=O)O)N1C(=O)[C@@H]2Cc3ccccc3CN2C1(C)C` (stereo partly drawn): the Activity in the experiment with Aorta came to 9.98%; in the experiment with Rattus norvegicus [5] it was 16.04 mg. Besides, the IC50 in experiment [1] stood at 207 nM; in experiment [2], 600 nM; in [3], 335 nM; in experiment [4], 698 nM.

Take `CC(C)[C@@H](C(=O)O)N1C(=O)[C@@H]2Cc3ccccc3CN2C1(C)C`: the Activity is reported as 16% in the experiment with Aorta and 14.01 mg in the experiment on Rattus norvegicus [5]. In addition, the half-maximal inhibitory concentration (IC50) in experiment [1] came to 175 nM; in [2], 525 nM; in experiment [3], 292 nM; in experiment [4] it was 610 nM.

Consider `CC1(C)N2Cc3ccccc3C[C@H]2C(=O)N1[C@@H](CCC(=O)O)C(=O)O`, for which the Activity in the experiment on Aorta worked out at 4.33%; with Rattus norvegicus [5], 18.57 mg. The concentration for half-maximal inhibition (IC50) was 248 nM in experiment [1], 695 nM in experiment [2], 388 nM in experiment [3] and 808 nM in experiment [4].

Turning to `CSCC[C@@H](C(=O)O)N1C(=O)[C@@H]2Cc3ccccc3CN2C1(C)C`, the Activity in the experiment with Aorta is listed as 5.58%; with Rattus norvegicus [5] it was 19.56 mg. In addition, the IC50 amounted to 264 nM in [1], 499 nM in experiment [2], 408 nM in experiment [3] and 852 nM in experiment [4].

In the case of `C[C@@H](C(=O)O)N1C(=O)[C@@H]2Cc3ccccc3CN2C1(C)C`, the Activity is listed as 8.41% in the experiment with Aorta and 15.45 mg in the experiment on Rattus norvegicus [5]. Moreover, the IC50 in experiment [1] is 200 nM; in experiment [2], 576 nM; in experiment [3], 324 nM; in [4], 677 nM.

`CC1(C)N2Cc3ccccc3C[C@H]2C(=O)N1[C@@H](CCCCN)C(=O)O`: the Activity in the experiment with Aorta stood at 12.01%; with Rattus norvegicus [5], 14.98 mg. In addition, the concentration for half-maximal inhibition (IC50) came out at 191 nM in experiment [1], 561 nM in [2], 313 nM in experiment [3] and 652 nM in [4].

In the case of `CC1(C)N(CC(=O)O)C(=O)[C@@H]2Cc3ccccc3CN21`, the Activity with Aorta is 21.11%; in the experiment on Rattus norvegicus [5], 14.39 mg and 13.89 mg. Besides, the IC50 is 173 nM in [1], 519 nM in experiment [2], 290 nM in experiment [3] and 604 nM in experiment [4].

One may read the inhibition as how much of the control response was suppressed. For `O=C(O)[C@@H]1Cc2ccccc2CN1`, the inhibition at 10 µM came to 10.7% in [10], 10.4% in experiment [11], 13.5% in [13] and 14.5% in experiment [15]. In addition, the half-inhibitory concentration (IC50) amounted to 542 nM in [1], 944 nM in experiment [2], 481 nM in experiment [3] and 980 nM in [4]. The Activity was 22.01 mg with Rattus norvegicus [12] and 22.22 mg with Rattus norvegicus [14].

In the case of `CC(C)C[C@@H](C(=O)O)N1C(=O)[C@@H]2Cc3ccccc3CN2C1(C)C`, the Activity in the experiment on Rattus norvegicus [16] was 10.02 mg; with Rattus norvegicus [17], 20.67 mg; with Aorta, 30.14%; in the experiment with Rattus norvegicus [5], 12.99 mg and 13.79 mg. The IC50 in [1] turned out to be 171 nM; in experiment [2], 515 nM; in experiment [3], 287 nM; in [4] it was 599 nM. Moreover, the inhibition entry in the experiment with Rattus norvegicus [18] is “Dose-dependent effect”.

For the origin of these results see ChEMBL document CHEMBL1641479, “2-Substituted (S)-2-(3,3-dimethyl-1-oxo-10,10a-dihydroimidazo[1,5-b]isoquinolin-2(1H,3H,5H)-yl)acetic acids: Conformational prediction, synthesis, anti-thrombotic and vasodilative evaluation” (Bioorg Med Chem, 2011).
